One may read the inhibition as how much of the control response was suppressed. As a reminder, the IC50 is the point on the concentration scale where inhibition reaches its midpoint. A lower IC50 goes with greater potency in that assay. The term CC50 denotes the concentration at which the toxic effect on the cells reaches its halfway point.

Calls of active or inactive are those of the source. The calls are words filed in the database; no cut-off is given here.

The text below walks through data of ChEMBL document CHEMBL4130477, “Metabolites from the Plant Endophytic Fungus Aspergillus sp. CPCC 400735 and Their Anti-HIV Activities” (J Nat Prod, 2017).

Series [1] concerns Human immunodeficiency virus 1. As to the kind of experiment: Antiviral activity against VSV-G pseudotyped HIV1 infected in human SupT1 cells at 100 uM after 48 hrs by luciferase reporter gene assay relative to control. Type of series: functional. The conditions noted are these: for inhibition at 100 µM: Human immunodeficiency virus 1, SUP-T1, 48 h. In a few lines: (§1)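 VSV-G pseudotyped HIV-1 (pNL-Luc-E plus pHIT/G) was made by […] (2 × 105), harvested at 48 h through a 0.45 μm filter, and quantified by p24 ELISA. […] Compounds were screened at 100 μM; IC50 was determined for those above 60% inhibition.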

The subject of series [2] is Human immunodeficiency virus 1. As to the kind of experiment: Antiviral activity against VSV-G pseudotyped HIV1 infected in human SupT1 cells after 48 hrs by luciferase reporter gene assay. Type of series: functional, organism-based. The conditions noted are these: Human immunodeficiency virus 1, SUP-T1, 48 h. An outline of the steps:
as §1
(A reporter such as luciferase makes a cellular process visible.)

Series [3] in a line: Cytotoxicity against human SupT1 cells assessed as decrease in cell viability after 48 hrs by CCK-8 assay. It counts as cell-based, SUP-T1. Background: Tetrazolium assays rely on reduction of a dye to a coloured formazan, in cell work by metabolically active cells.

In series [1], `C/C(=C\CC/C(C)=C/C[C@]1(O)C(=O)c2c(O)cc(C)c3c(O)c(C)c(O)c(c23)C1=O)CC/C=C(/CC[C@@H](O)C(C)(C)O)C(=O)O` displayed an inhibition at 100 µM of 48.1%.

In series [2], `COC1=C(c2ccc(O)cc2)[C@@H](Cc2ccc(O)cc2)OC1=O` returned an IC50 of 68.7 µM. Further, the CC50 at 48 h in series [3] came to 96.5 µM. For the same compound, the inhibition at 100 µM in series [1] was determined as 72.8%.

`C[C@H]1/C=C/OC(=O)O[C@@]23C(=O)N[C@@H](Cc4ccccc4)[C@@H]2[C@H](C)[C@@]2(C)OC2[C@@H]3/C=C/C[C@H](C)C1=O` (stereo partly drawn) yielded an inhibition at 100 µM in series [1] of 54.3%.

In series [2], `O=C1O[C@H](Cc2ccc(O)cc2)C(c2ccc(O)cc2)=C1O` had a half-inhibitory concentration (IC50) of 54.2 µM. Moreover, in series [3], the CC50 at 48 h is over 100 µM. The compound further yielded an inhibition at 100 µM in series [1] of 62.2%.

Compound `Cc1c(O)c(O)c(O)c(C=O)c1-c1cc2c(C=O)c(C)c(O)c(O)c2o1` came in with an IC50 in series [2] of 20.2 µM. Moreover, in series [3], the CC50 at 48 h is over 100 µM. This compound also had an inhibition at 100 µM in series [1] of 94.7%.

For the compound `C=C1[C@@H](C)[C@H]2[C@H](Cc3ccccc3)NC(=O)[C@]23OC(=O)/C=C/[C@H](C)[C@H](O)[C@@H](C)C/C=C/[C@H]3[C@@H]1O`, the IC50 in series [2] is 25.8 µM. Moreover, in series [3], the CC50 at 48 h turned out to be 95.1 µM. This compound registered an inhibition at 100 µM in series [1] of 100%.

The compound `Cc1c(O)c(O)c(O)c2c1COC2` registered a half-inhibitory concentration (IC50) in series [2] of 49.3 µM. Moreover, the CC50 at 48 h in series [3] is 91.4 µM. For the same compound, the inhibition at 100 µM in series [1] was determined as 90.8%.

`O=C1O/C(=C\c2ccc(O)cc2)C(O)=C1c1ccc(O)c(O)c1` came in with an IC50 in series [2] of 72.4 µM. Besides, the CC50 at 48 h in series [3] was over 100 µM. In addition, the inhibition at 100 µM in series [1] is 74.8%.

Turning to `O=C1O/C(=C\c2ccc(O)c(O)c2)C(O)=C1c1ccc(O)cc1`, the concentration for half-maximal inhibition (IC50) in series [2] turned out to be 40 µM. Also, the CC50 at 48 h in series [3] is over 100 µM. Besides, the inhibition at 100 µM in series [1] amounted to 72.3%.

In the case of `COc1cc(/C=C2\OC(=O)C(c3ccc(O)cc3)=C2O)ccc1O`, the inhibition entry in series [1] was “inactive”.

`COc1cc(/C=C2\OC(=O)C(c3ccc(O)cc3)=C2O)cc(O)c1O` came in with an IC50 in series [2] of 78.3 µM. Further, the CC50 at 48 h in series [3] is over 100 µM. The compound also came in with an inhibition at 100 µM in series [1] of 69.8%.

As to `Nc1ccn([C@@H]2CS[C@H](CO)O2)c(=O)n1` [LAMIVUDINE], in series [2], half-maximal inhibition (IC50) was put at 0.1 µM.

Consider `Cc1c(O)c(O)c2c(c1C=O)[C@@H]1O[C@H](O2)c2c(C)c(O)c(O)c(O)c2C1=O`, for which the IC50 in series [2] stood at 6.6 µM. The CC50 at 48 h in series [3] is over 100 µM. In series [1], this compound showed an inhibition at 100 µM of 99.9%.

In series [2], `C/C(=C\CC/C(C)=C/C[C@]1(O)C(=O)c2c(O)cc(C)c3c(O)c(C)c(O)c(c23)C1=O)CC/C=C(\CC[C@@H](O)C(C)(C)O)C(=O)O` registered a 50% inhibitory concentration (IC50) of 32.6 µM. For the same compound, in series [3], the CC50 at 48 h was 78.6 µM. Besides, the inhibition at 100 µM in series [1] was found to be 96.8%.

With `CC1=C(C)[C@H]2[C@H](Cc3ccccc3)NC(=O)[C@]23OC(=O)/C=C/[C@@](C)(O)C[C@@H](C)C/C=C/[C@H]3[C@@H]1O` [CYTOCHALASIN Z9], in series [2], the IC50 was found to be 14.4 µM. In addition, the cytotoxic concentration (CC50) at 48 h in series [3] was over 100 µM. In series [1], this compound returned an inhibition at 100 µM of 98.7%.

The compound `C/C1=C\CC(=O)O[C@@]23C(=O)N[C@@H](Cc4ccccc4)[C@@H]2[C@H](C)[C@@]2(C)O[C@H]2[C@@H]3/C=C/C[C@H](C)C1=O` came in with a half-maximal inhibitory concentration (IC50) in series [2] of 41.6 µM. Also, in series [3], the CC50 at 48 h was 98.6 µM. In addition, 100 µM produced 81.5% inhibition in series [1].

The compound `C/C(=C\CC/C(C)=C/C[C@]1(O)C(=O)c2c(O)cc(C)c3c(O)c(C)c(O)c(c23)C1=O)CC/C=C(\CO)CC[C@@H](O)C(C)(C)O` came in with an IC50 in series [2] of 22.1 µM. In addition, the CC50 at 48 h in series [3] is over 100 µM. The same compound showed an inhibition at 100 µM in series [1] of 98.6%.

`COC(=O)[C@@]1(Cc2ccc(O)c(C[C@H](O)C(C)(C)O)c2)OC(=O)C(OC)=C1c1ccc(O)cc1` came in with an IC50 in series [2] of 67.2 µM. In series [3], the CC50 at 48 h was over 100 µM. In series [1], the inhibition at 100 µM is 73.4%.

Consider `O=C1Nc2ccc(Cl)cc2[C@@](C#CC2CC2)(C(F)(F)F)O1` [EFAVIRENZ], for which the midpoint of inhibition in series [2], the IC50, lay at 0.0004 µM.

Consider `COc1cc(O)cc(C(=O)O)c1Oc1cc(C)cc(O)c1C(=O)O`, for which, in series [1], 100 µM produced 25.5% inhibition.

On to `COC(OC)C1CCC(C(C)(C)O)OC1CC/C(C)=C/CC/C(C)=C/C[C@]1(O)C(=O)c2c(O)cc(C)c3c(O)c(C)c(O)c(c23)C1=O` (stereo partly drawn), for which the IC50 in series [2] turned out to be 2.4 µM. Moreover, the CC50 at 48 h in series [3] was over 100 µM. Further, at 100 µM the inhibition in series [1] was 99.8%.

In turn, `COC(=O)c1cc(O)cc(OC)c1C(=O)c1c(O)c(Cl)c(C)c(Cl)c1O` [DIHYDROGEODIN] gave an IC50 in series [2] of 56.3 µM. The CC50 at 48 h in series [3] was over 100 µM. The compound further returned an inhibition at 100 µM in series [1] of 91.1%.

Take `COC(=O)[C@@]1(Cc2ccc3c(c2)C[C@H](O)C(C)(C)O3)OC(=O)C(OC)=C1c1ccc(O)cc1`: it took 48 µM to reach half-maximal inhibition in series [2] (IC50). Further, the CC50 at 48 h in series [3] amounted to 93 µM. Besides, the inhibition at 100 µM in series [1] stood at 84.8%.

As to `COc1cc(/C=C2\OC(=O)C(c3ccc(O)cc3)=C2O)cc(OC)c1O`, 43.7 µM corresponded to half-maximal inhibition in series [2] (IC50). In addition, the CC50 at 48 h in series [3] is over 100 µM. The compound further registered an inhibition at 100 µM in series [1] of 52.3%.

Compound `COC(=O)c1cc(O)cc(OC)c1Oc1cc(C)cc(O)c1C(=O)O` [ASTERRIC ACID] came in with an inhibition at 100 µM in series [1] of 8.53%.

The compound `COC(=O)c1cc(O)cc(OC)c1C(=O)c1c(O)cc(C)cc1O` [SULOCHRIN] gave an inhibition at 100 µM in series [1] of 53.8%.

For the compound `CC1=C(C)[C@H]2[C@H](Cc3ccccc3)NC(=O)[C@@]2(O)[C@@H](/C=C/C[C@H](C)C(=O)[C@H](C)O)[C@@H]1O` [CYTOCHALASIN Z13], the inhibition at 100 µM in series [1] is 44.9%.

Regarding `COC(=O)[C@]1(Cc2ccc(O)cc2)OC(=O)C(OC)=C1c1ccc(O)cc1`, the IC50 in series [2] was 74.8 µM. For the same compound, the half-maximal cytotoxic concentration (CC50) at 48 h in series [3] is over 100 µM. This compound registered an inhibition at 100 µM in series [1] of 68.7%.

`COC(=O)c1cc(O)cc(OC)c1Oc1c(Cl)c(C)c(Cl)c(O)c1C(=O)O`: the inhibition entry in series [1] was “inactive”.

`CC(C)=CCC/C(=C/CC/C(C)=C/CC/C(C)=C/C[C@]1(O)C(=O)c2c(O)cc(C)c3c(O)c(C)c(O)c(c23)C1=O)CO` gave an IC50 in series [2] of 4.5 µM. The CC50 at 48 h in series [3] was over 100 µM. In series [1], this compound returned an inhibition at 100 µM of 100%.

In turn, `CC1=C(C)[C@H]2[C@H](Cc3ccccc3)NC(=O)[C@]23OC(=O)/C=C/[C@H](C)[C@H](O)[C@@H](C)C/C=C/[C@H]3[C@@H]1O` registered an IC50 in series [2] of 9.2 µM. The CC50 at 48 h in series [3] is over 100 µM. The compound further had an inhibition at 100 µM in series [1] of 100%.

Take `COC(=O)[C@]1(Cc2ccc(O)cc2)OC(=O)C(O)=C1c1ccc(O)cc1`: half-maximal inhibition in series [2] (IC50) was put at 84.5 µM. Moreover, the CC50 at 48 h in series [3] was over 100 µM. At 100 µM the inhibition in series [1] was 60.8%.

For `O=C1O/C(=C\c2ccc(O)cc2)C(O)=C1c1ccc(O)cc1`, in series [1], the inhibition result is “inactive”.

On to `CC1=C(C)[C@H]2[C@H](Cc3ccccc3)NC(=O)[C@]23OC(=O)C/C=C(/C)C(=O)[C@@H](C)C/C=C/[C@H]3[C@@H]1O`, for which the IC50 in series [2] came out at 28.9 µM. Besides, the cytotoxic concentration (CC50) at 48 h in series [3] came out at 70.8 µM. In series [1], this compound displayed an inhibition at 100 µM of 79.5%.

The compound `COC(=O)[C@@]1(Cc2ccc(O)c(C[C@@H](O)C(C)(C)O)c2)OC(=O)C(OC)=C1c1ccc(O)cc1` came in with an IC50 in series [2] of 82.3 µM. The CC50 at 48 h in series [3] was found to be 94.3 µM. At 100 µM the inhibition in series [1] was 64.3%.
